Screening data from PubChem BioAssay.
This is a sample that favours compounds with a hit; in the whole collection about 3.8% have one here.
KCNK9 block: blocks the human KCNK9 two-pore domain potassium channel; Q9NPC2; HEK293 KCNK9, FluxOR thallium flux fluorescence; hits give low values; B-score at 10 µM; hit rate 1.2% among 310,000; AID 488922;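 active means ratio B-score over 3 SD below the library mean, with starting fluorescence within 5 SD of its mean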;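 further: negative B-score means less thallium flux so channel inhibition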
Target sequence (Q9NPC2 whole entry, looked up, the tested form may be a part): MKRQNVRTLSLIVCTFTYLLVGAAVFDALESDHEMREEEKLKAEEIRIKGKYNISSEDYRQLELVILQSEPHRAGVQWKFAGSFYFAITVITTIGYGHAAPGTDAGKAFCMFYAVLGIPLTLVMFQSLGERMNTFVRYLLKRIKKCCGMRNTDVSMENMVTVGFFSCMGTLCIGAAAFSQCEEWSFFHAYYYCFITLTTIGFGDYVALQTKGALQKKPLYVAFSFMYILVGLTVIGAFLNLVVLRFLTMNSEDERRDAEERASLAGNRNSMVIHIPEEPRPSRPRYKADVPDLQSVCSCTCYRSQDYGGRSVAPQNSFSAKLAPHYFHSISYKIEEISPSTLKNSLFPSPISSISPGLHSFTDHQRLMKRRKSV
hERG protect: shields human hERG channel from block by proarrhythmic agents. Q12809. CHO-hERG, FluxOR thallium flux, dofetilide IC70 present. activation (rescue from dofetilide block), less the hit threshold, % at 10 µM. hit rate 0.51% among 310,000. AID 1511;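 active means activation above the mean of controls blocked by dofetilide plus 5 SD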;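 further: thallium influx through hERG after potassium depolarization seen as dye fluorescence rise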
KCNQ1 inh: blocks the human KCNQ1 potassium channel; P51787; CHO-K1 KCNQ1, FluxOR thallium flux fluorescence; hits give high values; B-score at 10 µM; hit rate 1.3% among 310,000; AID 2642;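 active means compounds whose thallium flux B-score, printed positive for inhibition, exceeds three library SD while starting fluorescence stays within three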;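 further: channel opened by potassium depolarization with thallium stimulus after 20 min compound exposure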
KCNK3 block: human KCNK3 channel inhibition, primary screen. O14649. CHO-KCNK3 thallium flux, FluxOR fluorescence; hits give low values. B-score at 10 µM. hit rate 0.84% among 340,000. AID 602410;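 active means B-score under library mean minus 4 SD, starting fluorescence ratio at most library mean plus 5 SD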;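 further: more negative B-score means stronger inhibition of thallium flux through KCNK3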
KCNQ1 act: potentiators or activators of human KCNQ1 potassium channel; hit rate 0.35% among 310,000; AID 2648; B-score at 10 µM; CHO-K1 KCNQ1, thallium flux FluxOR fluorescence; hits give high values;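 active means fluorescence ratio B-score, a plate-corrected score, at least three library SD, with initial intensity B-score within 5 SD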
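Assay system: CHO-K1 cells stably expressing KCNQ1; Medium: assay buffer with matched DMSO; Also added: K+/Tl+ depolarizing stimulus; Dosing: single dose; Timing: dye 90 min, compound 20 min, room temperature; Measured by: kinetic FluxOR thallium fluorescence, 10-s 1-Hz baseline, 110-s post-stimulus read; Read-out: peak-minus-minimum fluorescence over initial fluorescence, negative-control normalized, B-scored.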
Kir21 inh: Kir2.1 (mouse) channel inhibition; hit rate 0.85% among 310,000; P35561; HEK293-Kir2.1, FluxOR thallium flux fluorescence; hits give low values; B-score at 10 µM;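 active means fluorescence ratio B-score at or below minus 3 SD of library scores, with starting-brightness B-score within 2 SD, cut at about -4.2 in these data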;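 further: channel flux triggered by added potassium and thallium sulfate stimulus; B-score of peak minus minimum fluorescence over baseline after thallium stimulus; more negative B-score means stronger Kir2.1 block with less thallium influx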
Numbers without * were called inactive.

How did Cc1cc(NC(=O)C2CC(=O)N(c3cccc(Cl)c3)C2)no1 (stereo not drawn) do in these assays?
KCNK9 block: inactive; hERG protect: -2.5; KCNQ1 inh: inactive; KCNK3 block: inactive; KCNQ1 act: inactive; Kir21 inh: 0.8

Results for CN1CCN(CCCc2c3c(cc4c2CCC4)CCC3)CC1 ?
KCNK9 block: inactive; hERG protect: -8.3; KCNQ1 inh: inactive; KCNK3 block: inactive; KCNQ1 act: inactive; Kir21 inh: -4.39*

Results for CCCOC(=O)c1ccc(OC(=O)c2ccco2)cc1 ?
KCNK9 block: inactive; hERG protect: -8.7; KCNQ1 inh: inactive; KCNK3 block: inactive; KCNQ1 act: inactive; Kir21 inh: -4.38*

How did COC(=O)Cc1c[nH]c2cccc(OCC(O)CN(Cc3ccc([N+](=O)[O-])cc3)C(C)(C)C)c12 (stereo not drawn) do in these assays?
KCNK9 block: -7.77*; hERG protect: -11.2; KCNQ1 inh: inactive; KCNK3 block: inactive; KCNQ1 act: inactive; Kir21 inh: -1.44

Results for CCOC(=O)C1=C(CSc2nc3c(cc2C#N)CN(C)CC3)OC(N)=C(C#N)C1c1ccncc1 (stereo not drawn) ?
KCNK9 block: inactive; hERG protect: -13.2; KCNQ1 inh: inactive; KCNK3 block: inactive; KCNQ1 act: inactive; Kir21 inh: -0.59

What do the screens show for `CC(C)N1CCc2c(sc(NC(=O)c3ccc4ccccc4c3)c2C(N)=O)C1`?
KCNK9 block: -7.94*; hERG protect: -23.8; KCNQ1 inh: inactive; KCNK3 block: inactive; KCNQ1 act: inactive; Kir21 inh: -3.79

Results for O=C(Nc1ccncc1)C1(c2ccccc2)CCCC1 ?
KCNK9 block: inactive; hERG protect: 1.1; KCNQ1 inh: inactive; KCNK3 block: inactive; KCNQ1 act: inactive; Kir21 inh: -0.02

What do the screens show for `C[n+]1c2n(c3ccccc31)N=C(c1ccc(-c3ccccc3)cc1)CS2`?
KCNK9 block: inactive; hERG protect: -25.0; KCNQ1 inh: 12*; KCNK3 block: inactive; KCNQ1 act: inactive; Kir21 inh: -2.91

Results for COc1cccc(NC(=O)CN(C)C(=O)CSc2nc(C)cc(C)n2)c1 ?
KCNK3 block: inactive

Results for Cc1ccc(-n2c(C)cc(C(=O)COc3c(CO)cc(F)cc3CO)c2C)cc1C ?
KCNK9 block: inactive; hERG protect: -17.8; KCNQ1 inh: inactive; KCNK3 block: inactive; KCNQ1 act: inactive; Kir21 inh: -7.68*

Results for COc1cc(NC(=O)OCc2ccccc2)c2ncccc2c1 ?
KCNK3 block: -10.8*

What do the screens show for `CN1CCN(S(=O)(=O)c2cccs2)CC1`?
KCNK9 block: inactive; hERG protect: -9.4; KCNQ1 inh: inactive; KCNK3 block: inactive; KCNQ1 act: inactive; Kir21 inh: 1.65

How did COc1ccc(CN(C)CC(=O)Nc2cccc(S(=O)(=O)N(C)c3ccccc3)c2)c(OC)c1 do in these assays?
KCNK3 block: inactive

How did CCCN1C(=O)C(Cc2nc3ccccc3c(=O)n2-c2ccccc2)c2ccccc21 (stereo not drawn) do in these assays?
KCNK9 block: inactive; hERG protect: -12.1; KCNQ1 inh: inactive; KCNK3 block: inactive; KCNQ1 act: inactive; Kir21 inh: 0.01

What do the screens show for `CCNc1nc(SCCOc2ccc(C)cc2)nc(N(C)C)n1`?
KCNK9 block: inactive; hERG protect: -11.3; KCNQ1 inh: inactive; KCNK3 block: inactive; KCNQ1 act: inactive; Kir21 inh: -0.42

Results for FC(F)(F)c1ccc(Cl)c(N/N=C/c2ccc(N3CCOCC3)s2)c1 ?
KCNK9 block: -6.94*; hERG protect: -1.5; KCNQ1 inh: inactive; KCNK3 block: inactive; KCNQ1 act: inactive; Kir21 inh: 0.73

How did COc1ccc2[nH]cc(CCNC(=O)c3ccco3)c2c1 do in these assays?
KCNK3 block: inactive

What do the screens show for `CC1=C(C(=O)Nc2ccc(CC(=O)NCc3ccccc3C)cc2)SCCO1`?
KCNK9 block: inactive; hERG protect: -9.9; KCNQ1 inh: inactive; KCNK3 block: inactive; KCNQ1 act: inactive; Kir21 inh: 0.47

Results for COc1ccccc1/C=N/Nc1cc(N(C)C)nc(N(C)C)n1 ?
KCNK9 block: inactive; hERG protect: -7.2; KCNQ1 inh: 6*; KCNK3 block: inactive; KCNQ1 act: inactive; Kir21 inh: -0.29

What do the screens show for `COc1cccc(-c2cc(C(=O)O)[nH]n2)c1`?
KCNK9 block: inactive; hERG protect: -7.5; KCNQ1 inh: inactive; KCNK3 block: inactive; KCNQ1 act: inactive; Kir21 inh: 0

How did O=[N+]([O-])c1ccc(Cl)c(/C=N/N2CCN(c3ccccc3)CC2)c1 do in these assays?
KCNK9 block: -7.84*; hERG protect: -0.5; KCNQ1 inh: inactive; KCNK3 block: inactive; KCNQ1 act: inactive; Kir21 inh: 0.21

How did CNCCC(Oc1ccc(C(F)(F)F)cc1)c1ccccc1 (stereo not drawn) do in these assays?
KCNK9 block: inactive; KCNQ1 inh: inactive; KCNK3 block: inactive; KCNQ1 act: inactive; Kir21 inh: -2.61

How did CCn1cc(CNC(=O)c2cccc([N+](=O)[O-])c2)c(C)n1 do in these assays?
KCNK9 block: inactive; hERG protect: -5.3; KCNQ1 inh: inactive; KCNK3 block: inactive; KCNQ1 act: inactive; Kir21 inh: 1.61

How did Cc1sc2nc(C3CC3)nc(N3CCN(S(=O)(=O)c4ccc(F)cc4)CC3)c2c1C do in these assays?
KCNK9 block: inactive; hERG protect: -13.7; KCNQ1 inh: inactive; KCNK3 block: inactive; KCNQ1 act: inactive; Kir21 inh: 0.09

What do the screens show for `CC(=O)Sc1nc(-c2ccccc2)[nH]c1S(=O)(=O)c1ccc(C)cc1`?
KCNK9 block: inactive; hERG protect: -7.3; KCNQ1 inh: 10*; KCNQ1 act: inactive; Kir21 inh: 0.36

Results for CCCCN(C(C)=O)c1ccc(S(=O)(=O)NC2=NCCCCC2)cc1NC(C)=O ?
KCNK3 block: inactive

Results for CC(C)(C)OC(=O)C[C@H]1C/C=C\C[C@H](CC(=O)N[C@H](CO)Cc2ccccc2)C(=O)N[C@@H](Cc2ccccc2)COC1=O ?
KCNK3 block: inactive
